# Shown are actives, neighbours in structure and some others; about 2.7% of the full set was active somewhere.
# LYP act: increases human PTPN22 phosphatase activity; Q9Y2R2; AID 697; activation, % at 2 µM; recombinant LYP, DiFMUP fluorescence; 0 = plate median, 100 = signal doubled; 96,000 compounds, 0.11% hits;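 active means activation at 2 µM above a set limit, the mean plus 5 SD, cut at about 37% in these data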
# PLAP act: activators of human placental alkaline phosphatase; P05187; purified PLAP enzyme, luminescent substrate read-out; hits give high values; activation fold at 20 µM; 96,000 compounds, 1.2% hits; AID 696; in the data active means activation fold above about 2
# Plk1 PBD FP: Plk1 (human) PBD binding inhibition | P53350 | Plk1 PBD phosphopeptide binding, fluorescence polarization | inhibition, %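 (tested at about 20 µM)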 | 97,000 compounds, 0.13% hits; in the data active means inhibition above about 34%, passing the limit was not always enough
# Rev-RRE block: disrupts HIV-1 Rev binding to RRE RNA. 97,000 compounds, 0.79% hits. Rev peptide-RRE RNA binding, FRET. AID 704. inhibition, % at 8 µM. P05866;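 active means inhibition above the screen-wide mean plus 3 SD, cut at about 35% in these data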;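 further: 0% = median DMSO wells and 100% = median Neomycin B control wells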
# Target sequence (P05866 whole entry, looked up): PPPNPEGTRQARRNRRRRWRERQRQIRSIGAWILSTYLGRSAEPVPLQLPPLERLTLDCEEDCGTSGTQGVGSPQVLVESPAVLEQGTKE
#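 Test system: Cy5-tagged RRE RNA duplex with fluorescein-tagged Rev peptide | Read-out: % inhibition of FRET ratio versus controls | Probe or stimulus: Labelled Rev peptide | Incubation: 5 min RNA-compound premix plus 15 min binding step, 25 °C | Technique: FRET fluorescence readout | Benchmarks: DMSO low control, neomycin B high control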
# LYP inh 2: inhibitors of human LYP (PTPN22) phosphatase; 96,000 compounds, 0.21% hits; recombinant LYP catalytic domain, DiFMUP fluorescence; Q9Y2R2; inhibition, % at 2 µM;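 active means inhibition at 2 µM at or above a set limit, the screen mean plus 3 SD, cut at about 24% in these data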;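 further: 0% = DMSO with enzyme and 100% = enzyme fully blocked by orthovanadate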
# PLK1 kinase inh: blocks human PLK1 kinase activity. recombinant PLK1 kinase, TR-FRET peptide phosphorylation. inhibition, % at 10 µM. AID 619. 97,000 compounds, 0.53% hits. P53350;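 active means inhibition of 50% or more in the single-concentration screen; inactive means inhibition below 50%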;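 further: 0% = DMSO max control and 100% = H-89 dihydrochloride min control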
# The depositor's hits bear a star; · = no result given; [ ] = dose if it differs, or a comment.
SMILES,LYP act,PLAP act,Plk1 PBD FP,Rev-RRE block,LYP inh 2,PLK1 kinase inh
O=C(CSc1cn(CCNC(=O)c2ccccc2)c2ccccc12)NCc1ccco1,·,1.5,-4,2,·,67*
COc1ccc(-c2cc(C(=O)NCc3cccnc3)no2)cc1OC,-8,1.1,-1,0,7,-14
CNc1ccc(Br)cc(C(=O)/C=C/c2cccc(OC)c2OC)c1=O,-9,·,-1,65*,9,5
COc1ccc(OC)c(S(=O)(=O)Nc2c(F)cccc2F)c1,15,1.1,0,2,-19,-9
Cc1ccc(NC(=S)NNC(=O)c2cn(C)nc2C)cc1,-3,2.3*,7,3,8,-10
Cc1cccc(Nc2ccccc2C(=O)OCC(=O)NCc2ccco2)c1C,-13,1.2,-17,5,17,-4
O=[N+]([O-])c1cccc(/C=C/c2nc(C=Nc3ccccc3)c(O)o2)c1,5,0.9,6,41*,-3,-8
Cc1nc(-c2cccnc2)sc1C(=O)Nc1ccc(Cl)cc1,-8,1.1,-4,6,12,-8
COc1ccc(C2c3c(ccc4ccccc34)Oc3ncn4nc(CO/N=C/c5ccccc5)nc4c32)cc1 (stereo not given),-3,1.2,-27,11,5,4
Cn1c(N2CCN(C(=O)C34CC5CC(CC(C5)C3)C4)CC2)nc2ccccc21,·,0.9,·,·,·,·
O=c1/c(=C/c2ccc([N+](=O)[O-])cc2)sc2n1CCCN=2,7,0.9,2,-6,-3,-13
CCCC(=O)c1ccc(N2CCOCC2)c(F)c1,-1,2.1*,13,-6,0,7
O=C(CCNS(=O)(=O)c1ccc2c(c1)CCC(=O)N2)NCc1cccnc1,5,1,8,3,-8,-7
Cc1cc(Cl)c(S(=O)(=O)Nc2ccc3c(c2)OCO3)cc1OCC(=O)NC1CCCCC1,24,1.7,21,10,-21,2
CCCCn1c(NC(=O)c2ccccc2)c(C#N)c2nc3ccccc3nc21,-18,1.4,1,50*,16,3
O=C(NCCCN1CCN(c2ccccc2F)CC1)C1CCN(S(=O)(=O)c2cccs2)CC1,9,1.5,8,8,-11,-6
Cc1ccc2c(CN3CCCc4ccccc43)cc(=O)oc2c1C,-3,1.3,-3,57*,0,-19
CC(=O)c1sc2nc(-c3cccs3)ccc2c1N,-7,1.1,-36,32,7,-12
CCOC(=O)N1CCN(S(=O)(=O)c2ccc3c(c2)oc(=O)n3C)CC1,4,0.8,-13,41*,-7,-8
Cc1ccccc1NC(=O)NCCCN1CCN(c2ccccc2)CC1,3,2.8*,19,-6,-4,1
CCOc1cc(-c2ccc(N)c(OCC)c2)ccc1N,-2,1,-5,84*,4,-7
Cc1n[nH]c(C)c1S(=O)(=O)N(CC(=O)NC1CCCC1)c1ccc(C(C)C)cc1,-4,2.3*,-11,1,2,8
O=C(Nc1ccc(O)c(C(=O)O)c1)c1ccc2c(c1)C(=O)N(CC1CCCO1)C2=O (stereo not given),·,1.1,·,·,·,·
CCN1CC(O)=C(c2nc3ccccc3s2)C1=N,1,2.1*,2,3,0,-3
O=C(Cn1c(-c2cncs2)nc2ccccc21)NCCc1ccccc1,4,0.8,2,1,-6,-29
SMILES,LYP act,PLAP act,Plk1 PBD FP,Rev-RRE block,LYP inh 2,PLK1 kinase inh
COc1ccc(-c2nn3c(C4CCCCC4)nnc3s2)cc1OC,-3,1.6,3,4,2,3
CCC(C)[C@H](N)c1nnc(SCC(=O)Nc2cccc(Cl)c2)o1 (stereo not given in full),4,2.5*,-43,2,-5,2
COc1ccc(C(=O)c2cnc(/N=C/N(C)C)s2)cc1,·,1,2,5,·,-5
CCc1ccc(Nc2ncc3c(n2)CC(c2ccc(OC)cc2)CC3=O)cc1 (stereo not given),-12,1.1,-21,5,14,-12
CCOC(=O)Cc1[nH]nc2c1C(c1cc(OC)ccc1OC)C(C#N)=C(N)O2 (stereo not given),-2,1.6,7,-6,1,0
Cc1ccn2cc(CNS(=O)(=O)c3ccc(Cl)s3)nc2c1,-7,2.1*,-32,6,6,-14
CCCCN(CC)CCCNC(=O)C1c2ccccc2C(=O)N(C)C1c1cn(C)c2ccccc12 (stereo not given),4,2*,6,3,-1,-9
O=C(O)CSc1ncnc2nc[nH]c12,5,0.9,-1,5,-8,33
Cc1nnc(NC(=O)CN2C(=O)c3ccccc3S2(=O)=O)s1,-1,2.1*,10,4,3,-31
CC1=CC(C#N)(C#N)C(C#N)(C#N)C(c2ccccc2)N1 (stereo not given),-2,1.6,6,52*,4,-5
COc1cc(NC(=O)CN(c2ccc(C)cc2)S(=O)(=O)c2c(C)n[nH]c2C)cc(OC)c1,-3,1.6,1,12,4,-3
COc1cc(C(C(=O)NC(C)(C)C)N(C(=O)CNC(=O)c2cccs2)c2ccccc2)cc(OC)c1OC (stereo not given),5,1.2,22,-6,0,-2
CC(=Nc1ccccc1)c1sc2ccccc2c1O,-3,0.8,-38,35,6,-3
CN(C)c1ccc(/C=N/N=C2/NC(=O)/C(=C/c3ccc([N+](=O)[O-])cc3)S2)cc1,-23,1.1,-14,35,25*,-9
CCCCN1C(=O)C2(NNc3ccccc3O2)c2ccccc21 (stereo not given),-6,36,-26,73*,8,-14
O=C(NCc1nc2ccccc2[nH]1)c1cccs1,4,1,-1,8,-7,-1
CN(/C(=N\S(=O)(=O)c1ccccc1)C(F)(F)F)c1ccccc1,5,1,6,37*,0,-8
O=C(Cn1ncc2c3ccccc3n(Cc3ccc(F)cc3)c2c1=O)N1CCN(c2ncccn2)CC1,5,1.5,-5,-6,-5,5
COc1cccc(C2=CC(c3ccc(C)cc3)n3ncnc3N2)c1 (stereo not given),-1,1.3,4,49*,-2,-10
CCCn1cnc2cc(NCc3cccc(OC)c3O)ccc21,-1,2.7*,5,-3,-1,-11
O=C(NCc1ccc(F)cc1)c1cccc(S(=O)(=O)N2CCCC2)c1,-6,0.8,3,4,7,-3
Cc1ccc(S(=O)(=O)Nc2nc3ccccc3nc2NCc2ccco2)cc1,-6,1.2,7,46*,3,2
COc1cc([C@@H]2[C@H]3CN(C)CC=C3C(C#N)=C(N)C2(C#N)C#N)cc2c1OCO2,·,1.1,·,·,·,·

# Source: PubChem (several laboratories)
